In ChEMBL document CHEMBL2010703, “Synthesis and structure-activity relationship studies of 3-biaryl-8-oxabicyclo[3.2.1]octane-2-carboxylic acid methyl esters” (Bioorg Med Chem, 2012):

Assays:
[1] = target: Sodium-dependent dopamine transporter (Homo sapiens) (UniProt Q01959); experiment: Displacement of [3H]WIN 35,428 from human dopamine active transporter
Method in brief: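 A fixed radioligand concentration was run against a range of test-drug concentrations, and IC50 was read. Racemic compounds. Values are means of two or more independent experiments, each in triplicate.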

Homo sapiens = species: Homo sapiens; experiment: Selectivity ratio of IC50 for human DAT to IC50 for human SERT
Macaca mulatta = species: Macaca mulatta; experiment: Binding affinity to rhesus monkey DAT
Method in brief: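 Monkey striatal tissue; each compound tested 2–5 times. Competition binding used a fixed radioligand concentration against a range of test-drug concentrations.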

Sequence of Sodium-dependent dopamine transporter (Homo sapiens) (Q01959 whole entry): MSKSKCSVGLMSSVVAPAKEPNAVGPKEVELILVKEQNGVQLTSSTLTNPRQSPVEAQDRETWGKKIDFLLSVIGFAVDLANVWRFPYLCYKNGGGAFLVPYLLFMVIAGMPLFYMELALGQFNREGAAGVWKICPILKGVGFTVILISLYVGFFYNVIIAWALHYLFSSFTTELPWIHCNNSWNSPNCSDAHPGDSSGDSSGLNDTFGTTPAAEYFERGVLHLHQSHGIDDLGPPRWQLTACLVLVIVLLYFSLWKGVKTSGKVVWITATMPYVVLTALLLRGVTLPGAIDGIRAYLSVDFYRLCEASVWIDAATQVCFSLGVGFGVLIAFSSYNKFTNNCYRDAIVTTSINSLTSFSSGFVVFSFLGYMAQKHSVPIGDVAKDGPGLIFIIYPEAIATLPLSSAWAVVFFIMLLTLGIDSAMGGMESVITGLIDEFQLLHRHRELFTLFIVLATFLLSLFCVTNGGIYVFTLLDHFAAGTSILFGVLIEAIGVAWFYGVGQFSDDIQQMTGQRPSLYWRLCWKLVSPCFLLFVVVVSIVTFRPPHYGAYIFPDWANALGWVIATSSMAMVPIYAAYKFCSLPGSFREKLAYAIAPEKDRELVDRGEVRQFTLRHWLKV

SMILES	inhibition [1]	Ratio IC50 (Homo sapiens)	Activity (Macaca mulatta)
COC(=O)C1=C(c2cccs2)C[C@@H]2CC[C@H]1O2 (racemic)	Dose-dependent effect	1	–
COC(=O)C1=C(c2ccc(-c3ccccc3)n2C)CC2CCC1O2 (racemic)	Dose-dependent effect	1	–
COC(=O)C1=C(c2ccc(-c3ccccc3)s2)CC2CCC1O2 (racemic)	Dose-dependent effect	1	–
COC(=O)[C@H]1C2CCC(C[C@H]1c1cc3ccccc3o1)O2 (mixture of isomers)	Dose-dependent effect	< 0.04	–
COC(=O)C1=C(c2ccco2)C[C@@H]2CC[C@H]1O2 (racemic)	Dose-dependent effect	1	–
COC(=O)[C@@H]1C2CCC(C[C@@H]1c1cc3ccccc3[nH]1)O2 (mixture of isomers)	Dose-dependent effect	0.2	–
COC(=O)C1=C(c2cccc(-c3cccn3C)c2)CC2CCC1O2 (racemic)	Dose-dependent effect	> 14	–
COC(=O)[C@H]1C2CCC(C[C@@H]1c1cccs1)O2 (mixture of isomers)	Dose-dependent effect	1	–
COC(=O)[C@@H]1C2CCC(C[C@H]1c1cccs1)O2 (mixture of isomers)	Dose-dependent effect	1	–
COC(=O)[C@H]1[C@@H](c2ccc(F)cc2)C[C@@H]2CC[C@H]1N2C	–	–	12.9 nM
COC(=O)[C@@H]1C2CCC(C[C@H]1c1ccc(-c3cccs3)cc1)O2 (mixture of isomers)	Dose-dependent effect	10	–
COC(=O)[C@H]1C2CCC(C[C@H]1c1cccc(-c3nccs3)c1)O2 (mixture of isomers)	Dose-dependent effect	1	–
COC(=O)[C@H]1C2CCC(C[C@@H]1c1cc3ccccc3s1)O2 (mixture of isomers)	Dose-dependent effect	–	–
COC(=O)[C@@H]1C2CCC(C[C@H]1c1ccc(-c3ccco3)cc1)O2 (mixture of isomers)	Dose-dependent effect	4	–
COC(=O)[C@@H]1C2CCC(C[C@H]1c1ccc(-c3cccn3C)cc1)O2 (mixture of isomers)	Dose-dependent effect	> 2.5	–
COC(=O)[C@H]1C2CCC(C[C@@H]1c1cc3ccccc3[nH]1)O2 (mixture of isomers)	Dose-dependent effect	0.4	–
COC(=O)[C@@H]1C2CCC(C[C@H]1c1ccc(-c3nccs3)cc1)O2 (mixture of isomers)	Dose-dependent effect	> 7	–
COC(=O)[C@@H]1C2CCC(C[C@@H]1c1ccc(-c3ccco3)cc1)O2 (mixture of isomers)	Dose-dependent effect	2	–
COC(=O)[C@H]1C2CCC(C[C@H]1c1cc3ccccc3[nH]1)O2 (mixture of isomers)	Dose-dependent effect	< 0.3	–
COC(=O)C1=C(c2cc3ccccc3o2)CC2CCC1O2 (racemic)	Dose-dependent effect	< 0.1	–
O=C1C2=C(CC3CCC2O3)c2cc3ccccc3n21 (racemic)	Dose-dependent effect	1	–
COC(=O)C1=C(c2ccc(-c3ccccc3)o2)C[C@@H]2CC[C@H]1O2 (racemic)	Dose-dependent effect	1	–
COC(=O)C1=C(c2cc3ccccc3s2)CC2CCC1O2 (racemic)	Dose-dependent effect	< 0.004	–
COC(=O)[C@@H]1C2CCC(C[C@@H]1c1ccc(-c3cccn3C)cc1)O2 (mixture of isomers)	Dose-dependent effect	> 2	–
COC(=O)[C@@H]1C2CCC(C[C@H]1c1cc3ccccc3s1)O2 (mixture of isomers)	Dose-dependent effect	–	–
COC(=O)[C@H]1C2CCC(C[C@H]1c1ccc(-c3ccccc3)o1)O2 (mixture of isomers)	Dose-dependent effect	< 2	–
